According to ChEMBL document CHEMBL1132231, “New generation dopaminergic agents. 6. Structure-activity relationship studies of a series of 4-(aminoethoxy)indole and 4-(aminoethoxy)indolone derivatives based on the newly discovered 3-hydroxyphenoxyethylamine D2 template” (J Med Chem, 1999):

Legend:
D(2) dopamine receptor [1] = target: T1, D(2) dopamine receptor (Rattus norvegicus, UniProt P61169); test: In vitro high binding affinity towards Dopamine receptor D2 by the displacement of [3H]quinpirole radioligand in rat striatal membranes; format: cell membranes, Membrane
[2] = target: T2, Adrenergic receptor alpha-1 (Rattus norvegicus, UniProt P15823+P23944+P43140); test: In vitro binding affinity towards Alpha-1 adrenergic receptor by the displacement of [3H]prazosin radioligand in rat cortical homogenates
T2 sequence (P15823 whole entry): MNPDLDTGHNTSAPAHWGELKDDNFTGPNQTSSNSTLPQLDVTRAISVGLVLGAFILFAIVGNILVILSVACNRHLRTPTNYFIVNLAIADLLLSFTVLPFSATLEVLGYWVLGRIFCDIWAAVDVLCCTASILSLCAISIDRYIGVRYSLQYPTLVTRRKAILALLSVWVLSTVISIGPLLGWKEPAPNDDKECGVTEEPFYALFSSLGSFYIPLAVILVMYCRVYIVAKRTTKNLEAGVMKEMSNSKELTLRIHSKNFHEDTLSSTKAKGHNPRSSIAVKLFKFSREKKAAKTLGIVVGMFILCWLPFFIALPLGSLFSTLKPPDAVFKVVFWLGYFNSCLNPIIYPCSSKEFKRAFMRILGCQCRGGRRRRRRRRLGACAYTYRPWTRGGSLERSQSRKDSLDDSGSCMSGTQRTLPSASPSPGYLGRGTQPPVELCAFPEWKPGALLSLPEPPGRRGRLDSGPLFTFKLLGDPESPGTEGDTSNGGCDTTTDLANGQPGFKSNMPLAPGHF
T2 sequence (P23944 whole entry): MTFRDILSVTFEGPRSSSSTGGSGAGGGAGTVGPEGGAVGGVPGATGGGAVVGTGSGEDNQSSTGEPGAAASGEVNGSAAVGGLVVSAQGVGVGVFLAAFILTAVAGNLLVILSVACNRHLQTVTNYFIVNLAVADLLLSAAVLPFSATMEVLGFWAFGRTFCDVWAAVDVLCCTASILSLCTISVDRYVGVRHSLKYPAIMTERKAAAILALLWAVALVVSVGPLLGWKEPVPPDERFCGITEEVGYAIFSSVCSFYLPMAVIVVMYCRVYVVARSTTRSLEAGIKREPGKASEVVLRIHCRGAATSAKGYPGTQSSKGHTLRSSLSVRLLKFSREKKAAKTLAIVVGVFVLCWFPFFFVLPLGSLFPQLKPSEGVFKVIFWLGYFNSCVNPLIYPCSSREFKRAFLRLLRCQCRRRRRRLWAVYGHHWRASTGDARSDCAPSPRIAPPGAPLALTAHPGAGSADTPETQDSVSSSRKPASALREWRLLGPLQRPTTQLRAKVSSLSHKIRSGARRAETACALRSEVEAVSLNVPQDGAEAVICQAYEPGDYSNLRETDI
T2 sequence (P43140 whole entry): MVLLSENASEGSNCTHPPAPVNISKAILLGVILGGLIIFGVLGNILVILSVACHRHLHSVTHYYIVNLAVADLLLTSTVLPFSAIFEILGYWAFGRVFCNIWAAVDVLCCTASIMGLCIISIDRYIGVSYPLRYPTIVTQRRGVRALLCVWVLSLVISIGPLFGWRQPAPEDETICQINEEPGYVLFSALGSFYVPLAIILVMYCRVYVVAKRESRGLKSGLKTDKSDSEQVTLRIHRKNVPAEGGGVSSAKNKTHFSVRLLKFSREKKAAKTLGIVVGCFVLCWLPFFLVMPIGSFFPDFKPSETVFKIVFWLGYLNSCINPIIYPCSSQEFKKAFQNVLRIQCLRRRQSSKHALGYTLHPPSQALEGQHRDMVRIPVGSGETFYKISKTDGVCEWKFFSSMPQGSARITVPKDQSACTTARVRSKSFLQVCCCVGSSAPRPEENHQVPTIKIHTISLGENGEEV

[3] = target: T3, 5-hydroxytryptamine receptor 1A (Rattus norvegicus, UniProt P19327); test: In vitro binding affinity towards 5-hydroxytryptamine 1A receptor by the displacement of [3H]8-OH-DPAT radioligand in rat hippocampal homogenates; format: tissue-based, Hippocampus
T3 sequence (P19327 whole entry): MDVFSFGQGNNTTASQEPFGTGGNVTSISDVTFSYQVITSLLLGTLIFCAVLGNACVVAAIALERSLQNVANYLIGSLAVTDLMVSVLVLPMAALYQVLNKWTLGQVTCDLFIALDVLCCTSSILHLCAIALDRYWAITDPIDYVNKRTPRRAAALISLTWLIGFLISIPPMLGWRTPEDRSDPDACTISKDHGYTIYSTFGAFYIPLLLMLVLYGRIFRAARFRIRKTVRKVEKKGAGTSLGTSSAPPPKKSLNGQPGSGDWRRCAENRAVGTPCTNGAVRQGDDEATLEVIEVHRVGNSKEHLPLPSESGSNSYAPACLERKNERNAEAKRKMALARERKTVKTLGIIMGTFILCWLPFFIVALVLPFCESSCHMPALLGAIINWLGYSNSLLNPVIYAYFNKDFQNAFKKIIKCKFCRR

D(2) dopamine receptor [4] = target: T1, D(2) dopamine receptor; test: In vitro low binding affinity towards Dopamine receptor D2 by the displacement of [3H]spiperone radioligand in rat striatal membranes; format: cell membranes, Membrane
[5] = target: D(2) dopamine receptor (Rattus norvegicus) (UniProt P61169); test: Ratio of Dopamine D2 receptor (low)and Dopamine D2 receptor (high)
Method in brief: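 Ratio Ki(low)/Ki(high). Ki(low) comes from displacement of 1 nM [3H]spiperone in striatal membranes with 1 mM GppNHp and NaCl, 37 °C for 5 min. […] Both Ki values derived by Cheng-Prusoff from nine concentrations in triplicate; the ratio serves as an estimate of intrinsic activity.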

[6] = target: T3, 5-hydroxytryptamine receptor 1A; test: In vitro binding affinity towards 5-hydroxytryptamine 1A r receptor by the displacement of [3H]8-OH-DPAT radioligand in rat hippocampal homogenates; format: tissue-based, Hippocampus
Method in brief: (§1)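 Rat hippocampal homogenates labelled with [3H]-8-OH-DPAT (1.8 nM), incubated 10 min at 37 °C. Stopped with cold 50 mM Tris pH 7.7. Test compounds run in triplicate at at least eight concentrations. IC50 found by nonlinear regression and converted to apparent Ki by Cheng-Prusoff. Ki values are means of at least two experiments ± SEM; values without SEM are single determinations.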

[7] = target: T2, Adrenergic receptor alpha-1; test: In vitro binding affinity towards alpha-1 adrenergic receptor by the displacement of [3H]prazosin radioligand in rat cortical homogenates
Method in brief: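 Rat cortical homogenates labelled with [3H]prazosin (0.2 nM), incubated 30 min at 25 °C. Stopped with cold 50 mM Tris pH 7.4, then rapid filtration. Triplicate, at least eight concentrations. Nonlinear regression gave IC50, converted to apparent Ki by Cheng-Prusoff. Means of at least two experiments ± SEM; values without SEM are single determinations.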

[8] = target: T3, 5-hydroxytryptamine receptor 1A; test: The compound was tested for binding affinity on [3H]8-OH-DPAT as specific ligand on 5-hydroxytryptamine 1A receptor in rat hippocampus; format: tissue-based; method in brief: as §1

T1 sequence (P61169 whole entry): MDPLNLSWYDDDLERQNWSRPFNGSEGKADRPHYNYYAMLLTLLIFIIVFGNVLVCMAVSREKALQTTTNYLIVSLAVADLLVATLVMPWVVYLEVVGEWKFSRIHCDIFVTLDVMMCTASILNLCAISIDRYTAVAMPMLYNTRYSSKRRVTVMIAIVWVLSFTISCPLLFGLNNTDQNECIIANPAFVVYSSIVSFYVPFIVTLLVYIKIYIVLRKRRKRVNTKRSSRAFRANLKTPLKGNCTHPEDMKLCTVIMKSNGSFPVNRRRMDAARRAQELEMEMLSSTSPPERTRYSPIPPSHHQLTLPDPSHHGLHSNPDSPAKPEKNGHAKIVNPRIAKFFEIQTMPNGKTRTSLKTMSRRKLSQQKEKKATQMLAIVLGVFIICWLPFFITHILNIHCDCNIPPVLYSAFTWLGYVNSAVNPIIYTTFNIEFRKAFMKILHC
D(2) dopamine receptor (Rattus norvegicus), sequence (P61169 whole entry): as above

Row | Structure (SMILES) | Ki (D(2) dopamine receptor [1]) [µM] | Ki [2] [µM] | Ki [3] [µM] | Ki (D(2) dopamine receptor [4]) [µM] | Ratio [5] | Ki [6] [µM] | Ki [7] [µM] | Ki [8] [µM]
1 | O=C1Cc2c(cccc2OCCNCc2ccccc2)N1 | 0.00021 | 1.448 | 0.306 | 0.0114 |  |  |  | 
2 | O=C1Cc2c(OCCNCC3CCCCC3)ccc(F)c2N1 | 0.00065 | 0.38 | 0.017 | 0.0056 |  |  |  | 
3 | O=C1Cc2c(OCCNCc3cccs3)ccc(F)c2N1 | 0.00066 | 0.032 | 0.039 | 0.0218 |  |  |  | 
4 | NCCOc1cccc2c1CC(=O)N2 | 0.00693 | 11.081 | 0.664 | 0.268 |  |  |  | 
5 | O=C1Cc2c(OCCNCc3cccs3)ccc(Cl)c2N1 |  | 0.005 | 0.059 |  |  |  |  | 
6 | c1ccc(CNCCOc2cccc3[nH]ccc23)cc1 | 0.0097 |  |  | 0.0393 | 4 |  | 0.675 | 0.018
7 | CN(CCOc1cccc2c1CC(=O)N2)Cc1ccccc1 | 0.00076 | 4.829 | 6.26 | 0.0496 |  |  |  | 

Second part, the compound after the results:

Row | Ki (D(2) dopamine receptor [1]) [µM] | Ki [2] [µM] | Ki [3] [µM] | Ki (D(2) dopamine receptor [4]) [µM] | Ratio [5] | Ki [6] [µM] | Ki [7] [µM] | Ki [8] [µM] | Structure (SMILES)
8 | 0.0019 | 0.024 | 0.0004 | 0.0359 |  |  |  |  | c1ccc(CNC[C@H]2CCc3ccc4[nH]ccc4c3O2)cc1
9 | 0.00084 | 0.039 | 0.024 | 0.0178 |  |  |  |  | O=C1Cc2c(OCCNCc3ccsc3)ccc(F)c2N1
10 | 0.00086 | 0.128 | 0.025 | 0.00502 |  |  |  |  | O=C1Cc2c(OCCN3CCc4ccccc4C3)ccc(F)c2N1
11 | 0.00063 | 0.052 | 0.535 | 0.0053 |  |  |  |  | O=C1Cc2c(OCCNCc3ccccc3)ccc(F)c2N1
12 | 0.0048 | 0.22 | 0.34 | 0.0274 |  |  |  |  | O=C1Cc2c(OCCNCc3ccc(-c4ccccc4)cc3)ccc(F)c2N1
13 | 0.0014 | 0.134 | 1.89 | 0.0041 |  |  |  |  | O=C1Cc2c(OCCNCc3ccc(Cl)cc3)ccc(Cl)c2N1
14 | 0.00044 | 0.085 | 0.041 | 0.00285 |  |  |  |  | O=C1Cc2c(OCCN3Cc4ccccc4C3)ccc(Cl)c2N1
15 | 0.0048 |  |  | 0.0157 | 3 | 0.0005 | 0.0085 |  | Clc1c[nH]c2cccc(OCCNCCCCc3ccccc3)c12
16 | 0.003 |  |  | 0.0166 | 6 |  | 0.06 | 0.03 | O=C(c1c[nH]c2cccc(OCCNCc3ccccc3)c12)C(F)(F)F
17 | 0.00024 | 0.014 | 0.083 | 0.00332 |  |  |  |  | O=C1Cc2c(OCCNCc3ccsc3)ccc(Cl)c2N1
18 |  | 2.899 | 0.625 |  |  |  |  |  | O=C1Cc2c(OCCNCc3cccc(-c4ccccc4)c3)ccc(F)c2N1
